Test results from the RNAGym collection of RNA variant scans (doi:10.1002/anie.201605470).

B1: Osa-1-4 twister ribozyme (parent)
chain: CCGCCUAACACUGCCAAUGCCGGUCCCAAGCCCGGAUAAAAGUGGAGGGGGCGG

Variants of: B1
Assay: self-cleavage, relative activity (ratio to wild type); higher = more cleavage; co-transcriptional
Procedure, shortened: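 For each read, cleavage status was taken from whether upstream sequence was present. The reads came from an Oryza sativa twister ribozyme of 54 nucleotides, whose DNA template was synthesised with 97 % wild-type base and 1 % of each other base at the 48 positions downstream of the cleavage site. The template was transcribed in vitro at 37 °C for 2 h with co-transcriptional self-cleavage, and the RNA was reverse-transcribed using a template-switching oligonucleotide, PCR-amplified and deep-sequenced. Relative activity is the fraction cleaved normalised to wild type.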

Variant	self-cleavage
CCGCCUAACACUGCCAAUGCCGGUCCCGAGCCCGUAUAAAAGUGGAGGGGGCGG [A28G G35U]	0.15
CCGCCUAACACUGCCAAUGCCGGUCCCGAGCCCGAAUAAAAGUGGAGGGGGCGG [A28G G35A]	0.21
CCGCCUAACACUGCCAAUGCCGGUCCCGAGCCCGCAUAAAAGUGGAGGGGGCGG [A28G G35C]	0.09
CCGCCUAACACUGCCAAUGCCGGUCCCUAGCCCGGAUAAAAGUGGAGGGGGCGG [A28U]	0.96
CCGCCUAACACUGCCAAUGCCGGUCCCGAGCCCGGAUAAAAGUGGAGGGGGAGG [A28G C52A]	0.2
CCGCCUAACACUGCCAAUGCCGGUCCCGAGCCCGGAUAAAAGUGGAGGGGGUGG [A28G C52U]	0.46
CCGCCUAACACUGCCAAUGCCGGUCCCGAGCCCGGAUAAAAGUGGAGGGGGGGG [A28G C52G]	0.32
CCGCCUAACACUGCCAAUGCCGGUCCCGAGCCCGGAUAAAAGUGGAGGGUGCGG [A28G G50U]	0.23
CCGCCUAACACUGCCAAUGCCGGUCCCGAGCCCGGAUAAAAGUGGAGGGCGCGG [A28G G50C]	0.14
CCGCCUAACACUGCCAAUGCCGGUCCCGAGCCCGGAUAAAAGUGGAGGGAGCGG [A28G G50A]	0.28
CCGCCUAACACUGCCAAUGCCGGUCCGGAGCCCGGAUAAAAGUGGAGGGGGCGG [A28G C27G]	0.1
CCGCCUAACACUGCCAAUGCCGGUCCUGAGCCCGGAUAAAAGUGGAGGGGGCGG [A28G C27U]	0.07
CCGCCUAACACUGCCAAUGCCGGUCCAGAGCCCGGAUAAAAGUGGAGGGGGCGG [A28G C27A]	0.06
CCGCCUAACACUGCCAAUGCCGGUCCCGAGCCCGGAUAAAAGUGGAGGCGGCGG [A28G G49C]	0.04
CCGCCUAACACUGCCAAUGCCGGUCCCGAGCCCGGAUAAAAGUGGAGGUGGCGG [A28G G49U]	0.06
CCGCCUAACACUGCCAAUGCCGGUCCCGAGCCCGGAUAAAAGUGGAGGAGGCGG [A28G G49A]	0.06
CCGCCUAACACUGCCAAUGCCGGUCCCGAGCCCGGAUAAAAGUGGACGGGGCGG [A28G G47C]	0.04
CCGCCUAACACUGCCAAUGCCGGUCCCGAGCCCGGAUAAAAGUGGAAGGGGCGG [A28G G47A]	0.08
CCGCCUAACACUGCCAAUGCCGGUCCCGAGCCCGGAUAAAAGUGGAUGGGGCGG [A28G G47U]	0.07
CCGCCUAACACUGCCAAUGCCAGUCCCGAGCCCGGAUAAAAGUGGAGGGGGCGG [A28G G22A]	0.14
CCGCCUAACACUGCCAAUGCCUGUCCCGAGCCCGGAUAAAAGUGGAGGGGGCGG [A28G G22U]	0.1
CCGCCUAACACUGCCAAUGCCCGUCCCGAGCCCGGAUAAAAGUGGAGGGGGCGG [A28G G22C]	0.06
CCGCCUAACACUGCCAACGCCGGUCCCGAGCCCGGAUAAAAGUGGAGGGGGCGG [A28G U18C]	0.23
CCGCCUAACACUGCCAAGGCCGGUCCCGAGCCCGGAUAAAAGUGGAGGGGGCGG [A28G U18G]	0.59
CCGCCUAACACUGCCAAAGCCGGUCCCGAGCCCGGAUAAAAGUGGAGGGGGCGG [A28G U18A]	0.34

Variant	self-cleavage
CCGCCUAACACUGCCAAUGCGGGUCCCGAGCCCGGAUAAAAGUGGAGGGGGCGG [A28G C21G]	0.06
CCGCCUAACACUGCCAAUGCAGGUCCCGAGCCCGGAUAAAAGUGGAGGGGGCGG [A28G C21A]	0.07
CCGCCUAACACUGCCAAUGCUGGUCCCGAGCCCGGAUAAAAGUGGAGGGGGCGG [A28G C21U]	0.23
CCGCCUAACACUGCCAAUGCCGGUCCCGAGCCCGGAUAAAAGUGGAGGGGGCGA [A28G G54A]	0.15
CCGCCUAACACUGCCAAUGCCGGUCCCGAGCCCGGAUAAAAGUGGAGGGGGCGC [A28G G54C]	0.14
CCGCCUAACACUGCCAAUGCCGGUCCCGAGCCCGGAUAAAAGUGGAGGGGGCGU [A28G G54U]	0.27
CCGCCUAACACUGCUAAUGCCGGUCCCGAGCCCGGAUAAAAGUGGAGGGGGCGG [A28G C15U]	0.08
CCGCCUAACACUGCCAAUGCCGGUCCCGAGCCCGGACAAAAGUGGAGGGGGCGG [A28G U37C]	0.37
CCGCCUAACACUGCCAAUGCCGGUCCCGAGCCCGGAAAAAAGUGGAGGGGGCGG [A28G U37A]	0.25
CCGCCUAACACUGCCAAUGCCGGUCCCGAGCCCGGAGAAAAGUGGAGGGGGCGG [A28G U37G]	0.51
CCGCCUAACACUGCCAAUGCCGGUCCCGAGCCCGGAUAAAAGCGGAGGGGGCGG [A28G U43C]	0.1
CCGCCUAACACUGCCAAUGCCGGUCCCGAGCCCGGAUAAAAGAGGAGGGGGCGG [A28G U43A]	0.14
CCGCCUAACACUGCCAAUGCCGGUCCCGAGCCCGGAUAAAAGGGGAGGGGGCGG [A28G U43G]	0.09
CCGCCUAACACUGCCAAUGCCGGUCGCGAGCCCGGAUAAAAGUGGAGGGGGCGG [A28G C26G]	0.21
CCGCCUAACACUGCCAAUGCCGGUCUCGAGCCCGGAUAAAAGUGGAGGGGGCGG [A28G C26U]	0.11
CCGCCUAACACUGCCAAUGCCGGUCACGAGCCCGGAUAAAAGUGGAGGGGGCGG [A28G C26A]	0.03
CCGCCUAACACUGCCAAUGCCGGUCCCGAGCCCGGAUAAAAGUGUAGGGGGCGG [A28G G45U]	0.05
CCGCCUAACACUGCCAAUGCCGGUCCCGAGCCCGGAUAAAAGUGCAGGGGGCGG [A28G G45C]	0.04
CCGCCUAACACUGCCAAUGCCGGUCCCGAGCCCGGAUAAAAGUGAAGGGGGCGG [A28G G45A]	0.05
CCGCCUAACACCGCCAAUGCCGGUCCCGAGCCCGGAUAAAAGUGGAGGGGGCGG [A28G U12C]	0.1
CCGCCUAACACGGCCAAUGCCGGUCCCGAGCCCGGAUAAAAGUGGAGGGGGCGG [A28G U12G]	0.07
CCGCCUAACACAGCCAAUGCCGGUCCCGAGCCCGGAUAAAAGUGGAGGGGGCGG [A28G U12A]	0.12
CCGCCUAACACUUCCAAUGCCGGUCCCGAGCCCGGAUAAAAGUGGAGGGGGCGG [A28G G13U]	0.01
CCGCCUAACACUCCCAAUGCCGGUCCCGAGCCCGGAUAAAAGUGGAGGGGGCGG [A28G G13C]	0.03
CCGCCUAACACUACCAAUGCCGGUCCCGAGCCCGGAUAAAAGUGGAGGGGGCGG [A28G G13A]	0.05

Variant	self-cleavage
CCGCCUAACACUGCCAAUGCCGGACCCGAGCCCGGAUAAAAGUGGAGGGGGCGG [A28G U24A]	0.06
CCGCCUAACACUGCCAAUGCCGGGCCCGAGCCCGGAUAAAAGUGGAGGGGGCGG [A28G U24G]	0.02
CCGCCUAACACUGCCAAUGCCGGCCCCGAGCCCGGAUAAAAGUGGAGGGGGCGG [A28G U24C]	0.07
CCGCCUAACACUGCCAAUGCCGGUGCCGAGCCCGGAUAAAAGUGGAGGGGGCGG [A28G C25G]	0.09
CCGCCUAACACUGCCAAUGCCGGUACCGAGCCCGGAUAAAAGUGGAGGGGGCGG [A28G C25A]	0.04
CCGCCUAACACUGCCAAUGCCGGUUCCGAGCCCGGAUAAAAGUGGAGGGGGCGG [A28G C25U]	0.11
CCGCCUAACACUGCCAAUGCCGGUCCCGAGCCUGGAUAAAAGUGGAGGGGGCGG [A28G C33U]	0.11
CCGCCUAACACUGCCAAUGCCGGUCCCGAGCCAGGAUAAAAGUGGAGGGGGCGG [A28G C33A]	0.06
CCGCCUAACACUGCCAAUGCCGGUCCCGAGCCGGGAUAAAAGUGGAGGGGGCGG [A28G C33G]	0.05
CCGCCUAACACUGCCAAUGCCGGUCCCGAGCCCUGAUAAAAGUGGAGGGGGCGG [A28G G34U]	0.1
CCGCCUAACACUGCCAAUGCCGGUCCCGAGCCCCGAUAAAAGUGGAGGGGGCGG [A28G G34C]	0.08
CCGCCUAACACUGCCAAUGCCGGUCCCGAGCCCAGAUAAAAGUGGAGGGGGCGG [A28G G34A]	0.21
CCGCCUAACACUGCCAAUGCCGGUCCCGAGCCCGGAUAAAAGUGGAGUGGGCGG [A28G G48U]	0.04
CCGCCUAACACUGCCAAUGCCGGUCCCGAGCCCGGAUAAAAGUGGAGAGGGCGG [A28G G48A]	0.04
CCGCCUAACACUGCCAAUGCCGGUCCCGAGCCCGGAUAAAAGUGGAGCGGGCGG [A28G G48C]	0.05
CCGCCUCACACUGCCAAUGCCGGUCCCUAGCCCGGAUAAAAGUGGAGGGGGCGG [A28U A7C]	0.04
CCGCCUGACACUGCCAAUGCCGGUCCCUAGCCCGGAUAAAAGUGGAGGGGGCGG [A28U A7G]	0.13
CCGCCUAACACUGCCAAUGCCGGUCCCGAGCUCGGAUAAAAGUGGAGGGGGCGG [A28G C32U]	0.05
CCGCCUAACACUGCCAAUGCCGGUCCCGAGCGCGGAUAAAAGUGGAGGGGGCGG [A28G C32G]	0.08
CCGCCUAACACUGCCAAUGCCGGUCCCGAGCACGGAUAAAAGUGGAGGGGGCGG [A28G C32A]	0.06
CCGCCUAACACUGCCAAUGACGGUCCCGAGCCCGGAUAAAAGUGGAGGGGGCGG [A28G C20A]	0.37
CCGCCUAACACUGCCAAUGUCGGUCCCGAGCCCGGAUAAAAGUGGAGGGGGCGG [A28G C20U]	0.31
CCGCCUAACACUGCCAAUGGCGGUCCCGAGCCCGGAUAAAAGUGGAGGGGGCGG [A28G C20G]	0.08
CCGCCUAACACUGCCAAUGCCGGUCCCGAGCCCGGAUAAAAGUGGAGGGGGCCG [A28G G53C]	0.06
CCGCCUAACACUGCCAAUGCCGGUCCCGAGCCCGGAUAAAAGUGGAGGGGGCUG [A28G G53U]	0.1

Variant	self-cleavage
CCGCCUAACACUGCCAAUGCCGGUCCCGAGCCCGGAUAAAAGUGGAGGGGGCAG [A28G G53A]	0.14
CCGCCUAACACUGCCAAUGCCGGUCCCGAGCCCGGAUAAAACUGGAGGGGGCGG [A28G G42C]	0.07
CCGCCUAACACUGCCAAUGCCGGUCCCGAGCCCGGAUAAAAAUGGAGGGGGCGG [A28G G42A]	0.1
CCGCCUAACACUGCCAAUGCCGGUCCCGAGCCCGGAUAAAAUUGGAGGGGGCGG [A28G G42U]	0.04
CCGCCUAACACUGCCAAUGCCGGUCCCGAGCCCGGAUAAAAGUGGAGGGGACGG [A28G G51A]	0.11
CCGCCUAACACUGCCAAUGCCGGUCCCGAGCCCGGAUAAAAGUGGAGGGGUCGG [A28G G51U]	0.06
CCGCCUAACACUGCCAAUGCCGGUCCCGAGCCCGGAUAAAAGUGGAGGGGCCGG [A28G G51C]	0.06
CCGCCUAACACUGCCAAUGCCGGUCCCGAACCCGGAUAAAAGUGGAGGGGGCGG [A28G G30A]	0.05
CCGCCUAACACUGCCAAUGCCGGUCCCGAUCCCGGAUAAAAGUGGAGGGGGCGG [A28G G30U]	0.05
CCGCCUAACACUGCCAAUGCCGGUCCCGACCCCGGAUAAAAGUGGAGGGGGCGG [A28G G30C]	0.04
CCGCCUAACACUGCCAAUGCCGUUCCCGAGCCCGGAUAAAAGUGGAGGGGGCGG [A28G G23U]	0.05
CCGCCUAACACUGCCAAUGCCGAUCCCGAGCCCGGAUAAAAGUGGAGGGGGCGG [A28G G23A]	0.13
CCGCCUAACACUGCCAAUGCCGCUCCCGAGCCCGGAUAAAAGUGGAGGGGGCGG [A28G G23C]	0.04
CCGCCUAACACUGCCAAUACCGGUCCCGAGCCCGGAUAAAAGUGGAGGGGGCGG [A28G G19A]	0.15
CCGCCUAACACUGCCAAUUCCGGUCCCGAGCCCGGAUAAAAGUGGAGGGGGCGG [A28G G19U]	0.08
CCGCCUAACACUGCCAAUCCCGGUCCCGAGCCCGGAUAAAAGUGGAGGGGGCGG [A28G G19C]	0.05
CCGCCUAACACUGCCAAUGCCGGUCCCGAGUCCGGAUAAAAGUGGAGGGGGCGG [A28G C31U]	0.08
CCGCCUAACACUGCCAAUGCCGGUCCCGAGGCCGGAUAAAAGUGGAGGGGGCGG [A28G C31G]	0.09
CCGCCUAACACUGCCAAUGCCGGUCCCGAGACCGGAUAAAAGUGGAGGGGGCGG [A28G C31A]	0.02
CCGCCUAACACUGCCAAUGCCGGUCCCGAGCCCGGAUAAAAGUCGAGGGGGCGG [A28G G44C]	0.12
CCGCCUAACACUGCCAAUGCCGGUCCCGAGCCCGGAUAAAAGUAGAGGGGGCGG [A28G G44A]	0.1
CCGCCUAACACUGCCAAUGCCGGUCCCGAGCCCGGAUAAAAGUUGAGGGGGCGG [A28G G44U]	0.11
